Screens deposited in PubChem by several laboratories.
Diaph act CS = activates diaphorase or chemically reduces, flagging diaphorase assay artifacts. Diaphorase/resazurin coupled assay, resorufin fluorescence, 16 min; hits give high values; 1 = vehicle wells, 0 = NADH-free wells. AID 1229. activation factor at 20 µM. 0.005% of 190,000 active;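 active = diaphorase activity raised at least twofold by the compound at 20 µM; inactive = activation factor below 2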
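Material: Purified diaphorase enzyme from Clostridium kluyveri | Buffer or medium: 50 mM HEPES pH 7.4 with 4.542 mM MgCl2, 0.005% Tween 20 | Times: 16 min enzyme reaction, ambient temperature | Signal: Red resorufin fluorescence at 544/590 nm excitation/emission | Measure: Increased resorufin signal from activators or reducing compounds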
HKDC1 inhibitor = blocks human hexokinase HKDC1 activity; Q2TB90; recombinant HKDC1, G6PDH/diaphorase resazurin coupled fluorescence; inhibition, % at 20 µM; 0.16% of 340,000 active;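 active = inhibition above about 35% when tested at 20 µM, limit read from the data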;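 note: plate controls were DMSO wells with enzyme for no effect and DMSO wells lacking enzyme for full effect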
Target sequence (Q2TB90 whole entry, looked up): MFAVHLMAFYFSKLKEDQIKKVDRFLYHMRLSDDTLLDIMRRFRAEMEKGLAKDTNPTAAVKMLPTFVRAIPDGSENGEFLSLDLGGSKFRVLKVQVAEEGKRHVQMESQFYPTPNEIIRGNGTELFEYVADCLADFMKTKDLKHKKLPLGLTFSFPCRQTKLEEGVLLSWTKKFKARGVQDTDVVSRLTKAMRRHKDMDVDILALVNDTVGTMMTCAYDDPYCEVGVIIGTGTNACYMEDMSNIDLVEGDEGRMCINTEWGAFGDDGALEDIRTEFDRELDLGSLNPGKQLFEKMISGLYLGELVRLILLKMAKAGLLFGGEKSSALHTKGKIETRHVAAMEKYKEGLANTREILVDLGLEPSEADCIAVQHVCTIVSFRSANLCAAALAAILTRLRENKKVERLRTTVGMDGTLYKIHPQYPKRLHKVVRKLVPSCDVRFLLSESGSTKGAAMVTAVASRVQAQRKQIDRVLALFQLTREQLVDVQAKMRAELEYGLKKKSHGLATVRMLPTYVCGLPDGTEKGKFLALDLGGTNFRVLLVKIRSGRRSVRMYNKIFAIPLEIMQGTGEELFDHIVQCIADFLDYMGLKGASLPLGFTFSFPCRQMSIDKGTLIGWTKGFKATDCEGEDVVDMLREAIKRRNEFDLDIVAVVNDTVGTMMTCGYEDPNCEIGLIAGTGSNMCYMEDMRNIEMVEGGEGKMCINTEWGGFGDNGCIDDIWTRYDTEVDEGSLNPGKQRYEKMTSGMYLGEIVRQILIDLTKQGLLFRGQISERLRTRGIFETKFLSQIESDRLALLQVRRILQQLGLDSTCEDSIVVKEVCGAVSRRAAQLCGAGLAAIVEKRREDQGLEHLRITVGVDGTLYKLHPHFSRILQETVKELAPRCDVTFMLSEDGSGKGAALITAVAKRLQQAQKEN
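test system = in-house recombinant HK5 (HKDC1) enzyme | amount = HKDC1 at 5 µg/mL | control set = DMSO-enzyme wells negative, buffer-substituted wells positive | compound = one dose of 20 µM, 1% DMSO | schedule = reaction time 90 min, room temperature, protected from light | technique = resorufin fluorescence at 613 nm | reagent = glucose with 1 mM ATP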
PfG6PD inh = PfG6PD (Plasmodium falciparum) enzyme inhibition; PfGluPho enzyme, NADPH resazurin-diaphorase fluorescence; inhibition, % at 20 µM; 0.78% of 350,000 active; AID 504690;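 active = inhibition reaching at least a set limit at 20 µM in the primary screen, cut at about 59% in these data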;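 note: 0% = DMSO wells with substrate and 100% = DMSO wells lacking glucose-6-phosphate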
TbHK1 inh = blocks Trypanosoma brucei hexokinase 1 activity; recombinant TbHK1, G6PDH-coupled NADH A340; inhibition, % at 10 µM; 0.11% of 220,000 active; AID 1430;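 active = inhibition of 50% or more in the single-dose primary screen; inactive = inhibition below 50%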
G6PDH counter = inhibits Leuconostoc G6PDH, flagging false hits in G6PDH-based assays; AID 1020; inhibition, % at 5 µM; 0.12% of 200,000 active; Purified L. mesenteroides G6PDH, diaphorase/resazurin coupled fluorescence, 45 min; in the data active = inhibition above about 50%
Diaphorase inh = counter-screen for diaphorase-based assays: diaphorase inhibitors and chemical oxidizers; diaphorase resazurin-to-resorufin fluorescence, NADH, 16 min; bacterial (C. kluyveri) enzyme, not human; inhibition, % at 20 µM; 0.69% of 190,000 active; AID 1217;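 active = primary screen inhibition at 20 µM above a set limit, cut at about 50% in these data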;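 note: plate controls were DMSO with full reaction for no effect and wells lacking NADH for full effect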
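System: Bacterial diaphorase enzyme (C. kluyveri) | Incubation: 16-min room-temperature incubation before reading | Benchmarks: No-NADH positive control and DMSO neutral control | Measured by: Resorufin fluorescence 544/590 nm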
PfG6PD confirm = PfG6PD inhibition, single-dose confirmed; 34% of 2,400 active; recombinant PfGluPho, NADPH-diaphorase-resazurin fluorescence; inhibition, % at 20 µM; shares compounds with PfG6PD inh;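 active = inhibition of at least 50% at 20 µM in any single replicate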;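 note: 0% = DMSO with substrate and 100% = DMSO lacking glucose-6-phosphate substrate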
Diaphorase 10uM = diaphorase inhibition or oxidation at 10 uM NADPH | diaphorase-coupled resazurin reduction, fluorescence, NADPH 10 uM | shares compounds with PfG6PD inh | 39% of 820 active | AID 504862 | inhibition, % at 20 µM;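 active = average inhibition reaching 50% or more with the compound at 20 µM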;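 note: resorufin red fluorescence formed as diaphorase reduces resazurin using NADPH; 0% = DMSO with enzyme and 100% = DMSO without enzyme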
Diaph ctr 30uM = diaphorase inhibition or oxidation at 30 uM NADPH; 29% of 820 active; inhibition, % at 20 µM; shares compounds with PfG6PD inh; Diaphorase/resazurin coupled assay, resorufin fluorescence;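 active = inhibition averaging 50% or more, tested at 20 µM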;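 note: 0% = DMSO with enzyme and 100% = DMSO wells lacking diaphorase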
Active calls of the source: *; · = no result shown; ! = not confirmed by another sample. In the library only some 1.3% were active in any assay of this set; here they are far more common.

SMILES	Diaph act CS	HKDC1 inhibitor	PfG6PD inh	TbHK1 inh	G6PDH counter	Diaphorase inh	PfG6PD confirm	others
COc1cccc(NC(=O)CSc2ccc(-c3ccco3)nn2)c1	·	10.7	15.7	·	·	·	·
O=C(OC1CCOC1=O)C1CCN(S(=O)(=O)c2ccccc2)CC1 (stereo not given)	·	-3.2	7.6	·	·	·	·
COc1ccc(-c2ccc3c(c2)[C@@H]2C[C@H](N(C)C(=O)Nc4ccccc4)[C@H]([C@H](C)O)C(=O)N2CC3)cc1	·	-4.2	15.4	·	·	·	·
Clc1nssc1=Nc1ccc(Br)cc1	0.8	-14.4	78.6*	5.9	-0.4	21.0	29.1
CC1CCCC(C)N1C(=O)COC(=O)CSc1ccc(C(N)=O)cc1[N+](=O)[O-] (stereo not given)	·	-2.0	-14.1	·	·	·	·
c1ccc(C2=Nn3c(nnc3-c3cc(-c4ccccc4)n[nH]3)SC2)cc1	0.8	10.0	59.9*	32.2	-5.4	24.2	10.7
Cc1cc(O)c2c(c1)C(=O)c1cccc(O)c1C2=O	0.7	·	·	3.3	23.7	30.2	·
O=C(CSc1ccccc1)Nc1nnc(COc2ccc(Cl)cc2)s1	0.9	-25.9	78.3*	9.8	18.5	7.6	42.9
CCOC(=O)c1ccc(-n2c(C)ccc2C)cc1	1	-6.7	2.2	-0.2	5.9	-0.6	·
Cc1ccc(-c2nc3ccccc3nc2-c2ccccc2)cc1	·	-0.6	0.1	·	·	·	·
O=C(CN1CCN(c2ccc(O)cc2)CC1)Nc1ccc2c(c1)OCCO2	0.6	3.2	71.4*	2.5	1.7	38.1	20.6
Cc1ccc(C)c(N2CCN(C(=O)c3ccc(CS(=O)Cc4cccc(Cl)c4)o3)CC2)c1 (stereo not given)	·	3.2	5.2	·	·	·	·
CCCCn1c(N)c(N(CCOC)C(=O)CCc2ccc(OC)cc2)c(=O)[nH]c1=O	1	-8.4	-14.1	-2.9	6.7	-0.5	·
O=C(NN=Cc1ccccc1Cl)c1cccc2ccccc12	·	-1.8	-3.2	·	·	·	·
Cc1ccc(C(OCC(C)(C)C[N+](C)(C)C)c2ccccc2)cc1 (stereo not given)	1.1	-12.1	19.3	7.4	2.9	-10.2	·
O=C(Sc1n[nH]c(=O)[nH]c1=O)c1ccccc1	·	1.4	110.8*	·	·	·	92.6*	Diaphorase 10uM=-7.9;Diaph ctr 30uM=-8.8
Cc1ccc2nc(-c3sc4nc(C)cc(C)c4c3N)[nH]c2c1	1	0.5	77.2*	-3.6	1.8	2.5	11.8
Cc1ccc(-c2cc(-c3ccc(C)o3)nc(N)c2C#N)cc1	0.8	11.3	60.3*	-5.8	-2.4	21.5	-19.0
Cc1nn(-c2ccccc2)c(C)c1/C=N/n1c(-c2ccc(Cl)cc2)n[nH]c1=S	0.9	-9.4	14.4	-1.0	-26.0	6.6	·
CC(C)C1Nc2ccc(C(=O)O)cc2C2C=CCC21 (stereo not given)	0.6	9.8	-7.4	0.0	23.8	41.8	·
CCCC(=O)Nc1nc2ccc(OC)cc2s1	1	-2.3	5.9	-2.6	4.9	3.1	·
Cc1cccc(NC(=O)CSc2nnc(-c3ccco3)c(-c3ccco3)n2)c1C	0.5	17.4	61.2*	-2.2	25.9	45.3	10.8
CCc1cc(-c2n[nH]c(CCC(=O)O)c2-c2nc3ccccc3n2C)c(O)cc1O	0.8	3.4	25.4	-7.1	6.8	16.3	·
Cc1ccc2sc(-c3ccc(NC(=O)CCN4C(=O)c5ccccc5C4=O)cc3)nc2c1	1	·	·	-17.3	-35.9	-4.3	·
C/C(Cn1nnc([N+](=O)[O-])n1)=N\NC(=O)c1ccccc1O	·	11.0	66.7*	-27.5	·	·	74.6*	Diaphorase 10uM=31.2;Diaph ctr 30uM=34.3
SMILES	Diaph act CS	HKDC1 inhibitor	PfG6PD inh	TbHK1 inh	G6PDH counter	Diaphorase inh	PfG6PD confirm	others
CCOc1ccccc1NC(=S)Nn1cnnc1	·	-6.9	62.5*	·	·	·	29.9
CC(=O)OCC(=O)[C@@]1(O)CC[C@H]2[C@@H]3C[C@H](C)C4=CC(=O)C=C[C@]4(C)[C@H]3[C@@H](O)C[C@@]21C	·	-8.9	0.3	·	·	·	·
Cc1nn(CCC(N)=S)c2nc(-c3cccs3)cc(C(F)(F)F)c12	0.8	-0.4	62.5*	-25.0	-18.4	21.6	7.3
CC(C)Nc1nnc(SCC(=O)N2CCN(C(=O)c3ccco3)CC2)s1	·	-5.4	4.5	·	·	·	·
COc1ccc(OC)c(C2=Nn3c(nnc3-c3cc(OC)c(OC)c(OC)c3)SC2)c1	0.8	-1.0	97.8*	-10.5	13.1	25.0	88.8*	Diaphorase 10uM=81.5*;Diaph ctr 30uM=69.8*
O=S(=O)(NCc1csc(-c2ccccc2)n1)c1ccc(Cl)s1	1	1.5	99.3*	6.4	18.0	4.7	47.6*	Diaphorase 10uM=42.6;Diaph ctr 30uM=41.4
NS(=O)(=O)c1ccc(N/N=C/c2ccc(O)cc2O)c([N+](=O)[O-])c1	·	1.3	1.0	-14.2	·	·	·
CCOC(=O)c1c(N)sn(-c2ccccc2C)c1=S	0.8	-18.2	73.2*	-12.9	9.2	19.3	35.8
O=C(O)c1ccc(S(=O)(=O)c2ccc3c(c2)C(=O)N(c2ccc(O)cc2)C3=O)cc1	·	-9.6	-5.5	-5.9	·	·	·
COc1cc(C#N)c(NS(=O)(=O)c2ccc3[nH]c(=O)sc3c2)cc1OC	·	-2.2	-30.1	·	·	·	·
O=c1c2ccccc2sn1-c1ccc(S(=O)(=O)N2CCCC2)cc1	1.1	2.4	111.3*	12.8	5.3	-10.3	104.7*	Diaphorase 10uM=-8.9;Diaph ctr 30uM=-4.8
Cc1cc(NC(=O)CN2CCN(c3ccc(O)cc3)CC2)no1	0.7	-0.6	68.0*	1.5	10.7	31.0	35.6
CC(=O)Nc1ccc(NC(=O)c2ccccc2Sc2ccc([N+](=O)[O-])cc2Cl)cc1	0.8	-5.8	48.3	1.7	-13.6	15.2	15.3
COc1ccccc1C(=O)Nc1cc(Cl)ccc1O	0.8	-5.4	34.9	-3.1	14.0	18.9	·
O=C(NCCc1ccc(Cl)cc1)C1CC(=O)N(C2CCCC2)C1 (stereo not given)	·	-2.9	12.8	·	·	·	·
CC(C)(C)Cc1c(-c2ccccc2)nc2ccc(Br)cn12	·	·	30.2	·	·	·	·
CC(=O)OCC(=O)C1(O)CCC2C3CC(C)C4=CC(=O)C=CC4(C)C3=CCC21C (stereo not given)	·	-5.5	60.6*	·	·	·	39.7
CN(C)c1ccc(C(=S)N2CCN(c3ccc([N+](=O)[O-])cc3)CC2)cc1	·	-7.0	60.1*	-17.7	·	·	31.3
O=C(COC(=O)Cn1cnc2ccccc2c1=O)Nc1ccccc1Sc1ccc(Cl)cc1	0.8	8.1	71.1*	-3.4	-8.6	23.0	37.9
O=[N+]([O-])c1ccc(SCCc2ccncc2)cc1	·	7.2	68.3*!	-17.7	·	·	13.2
